Measurements: ChEMBL document CHEMBL1150676, “Two new biologically active triterpenoidal saponins acylated with salicylic acid from Albizia adianthifolia” (J Nat Prod, 2003)
Calls of active or inactive are those of the source. No cut-off for these calls is given here.

Legend:
Jurkat [1] = assay: Immunomodulatory effect in human Jurkat cells assessed as cell proliferation stimulation index at 1 to 10 uM by [3H]thymidine incorporation assay
[2] = Toxicity in sheep erythrocytes assessed as induction of hemolysis; assay type: cell-based, Ovis aries, Erythrocyte; settings: read-out: HD50 (the source's name)
Outline: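 Hemolysis measured on sheep erythrocytes, tested up to 400 μg/mL. Activity expressed as HC50 (μg/mL).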

Jurkat [3] = assay: Cytotoxicity against human Jurkat cells at 1 uM; assay type: functional, cell-based
Outline: (§1)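 Jurkat human T-cell leukemia cells exposed to compounds at 10⁻²–10 μM. Proliferation read by ³H-thymidine incorporation and expressed as stimulation index (SI). Mean ± SE, n = 4.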

Jurkat [4] = assay: Immunomodulatory effect in human Jurkat cells assessed as cell proliferation stimulation index at 0.01 uM by [3H]thymidine incorporation assay
Jurkat [5] = assay: Immunomodulatory effect in human Jurkat cells by [3H]thymidine incorporation assay
Jurkat [6] = assay: Inhibition of human Jurkat cell proliferation at 1 uM by [3H]thymidine incorporation assay
Jurkat [7] = assay: Cytotoxicity against human Jurkat cells at =>10 uM; assay type: functional, cell-based
Outline: as §1

CC(=O)N[C@H]1[C@H](O[C@H]2CC[C@]3(C)[C@H]4CC=C5[C@@H]6CC(C)(C)[C@@H](O)C[C@]6(C(=O)O)[C@H](O)C[C@@]5(C)[C@]4(C)CC[C@H]3C2(C)C)O[C@H](CO[C@@H]2O[C@H](C)[C@H](O)[C@H](O)[C@H]2O[C@@H]2OC[C@@H](O)[C@H](O)[C@H]2O)[C@@H](O)[C@@H]1O
Activity (Jurkat [1]): Active | HC50 [2]: > 400 µg/mL | Activity (Jurkat [3]): Not toxic

CC(=O)N[C@H]1[C@H](O[C@H]2CC[C@]3(C)[C@H]4CC=C5[C@@H]6CC(C)(C)[C@@H](OC(=O)c7ccccc7O)C[C@]6(C(=O)O[C@@H]6O[C@H](CO)[C@@H](O)[C@H](O)[C@H]6O[C@@H]6O[C@@H](C)[C@H](O[C@@H]7O[C@@H](CO)[C@H](O)[C@H]7O)[C@@H](O[C@@H]7O[C@H](CO)[C@@H](O)[C@H](O)[C@H]7O)[C@H]6O)[C@H](O)C[C@@]5(C)[C@]4(C)CC[C@H]3C2(C)C)O[C@H](CO[C@@H]2O[C@H](C)[C@H](O)[C@H](O)[C@H]2O[C@@H]2OC[C@@H](O)[C@H](O)[C@H]2O)[C@@H](O)[C@@H]1O [ADIANTHIFOLIOSIDE A]
HC50 [2]: 17.5 µg/mL | Activity (Jurkat [3]): Toxic

C[C@@H]1O[C@@H](O[C@H]2[C@H](OC(=O)[C@]34C[C@H](OC(=O)c5ccccc5O)C(C)(C)C[C@H]3C3=CC[C@@H]5[C@@]6(C)CC[C@H](O[C@@H]7O[C@H](CO[C@@H]8O[C@H](C)[C@H](O)[C@H](O)[C@H]8O[C@@H]8OC[C@@H](O)[C@H](O)[C@H]8O)[C@@H](O)[C@H](O)[C@H]7O[C@@H]7O[C@H](CO)[C@@H](O)[C@H](O)[C@H]7O)C(C)(C)[C@@H]6CC[C@@]5(C)[C@]3(C)C[C@H]4O)O[C@H](CO)[C@@H](O)[C@@H]2O)[C@H](O)[C@H](O[C@@H]2O[C@H](CO)[C@@H](O)[C@H](O)[C@H]2O)[C@H]1O[C@@H]1O[C@@H](CO)[C@H](O)[C@H]1O [ADIANTHIFOLIOSIDE B]
Activity (Jurkat [4]): 1.21 | Activity (Jurkat [5]): Dose-dependent effect | Activity (Jurkat [6]): Active

C=CC(C)(CC/C=C(\CO)C(=O)O[C@H]1C[C@]2(C(=O)O)[C@H](O)C[C@]3(C)C(=CC[C@@H]4[C@@]5(C)CC[C@H](O[C@@H]6O[C@H](CO[C@@H]7O[C@H](C)[C@H](O)[C@H](O)[C@H]7O[C@@H]7OC[C@@H](O)[C@H](O)[C@H]7O)[C@@H](O)[C@H](O)[C@H]6O[C@@H]6O[C@H](CO)[C@@H](O)[C@H](O)[C@H]6O)C(C)(C)[C@@H]5CC[C@]43C)[C@@H]2CC1(C)C)O[C@@H]1O[C@@H](C)[C@H](O)[C@@H](O)[C@@H]1O (stereo not given in full)
HC50 [2]: > 400 µg/mL | Activity (Jurkat [7]): Toxic
